Published values from different studies.
Each line is one published result; the experiments were not run side by side.
Target: Tyrosine-protein kinase Mer (MERTK, Homo sapiens, UniProt Q12866)
Sequence (Q12866 21-999, as in one of the studies): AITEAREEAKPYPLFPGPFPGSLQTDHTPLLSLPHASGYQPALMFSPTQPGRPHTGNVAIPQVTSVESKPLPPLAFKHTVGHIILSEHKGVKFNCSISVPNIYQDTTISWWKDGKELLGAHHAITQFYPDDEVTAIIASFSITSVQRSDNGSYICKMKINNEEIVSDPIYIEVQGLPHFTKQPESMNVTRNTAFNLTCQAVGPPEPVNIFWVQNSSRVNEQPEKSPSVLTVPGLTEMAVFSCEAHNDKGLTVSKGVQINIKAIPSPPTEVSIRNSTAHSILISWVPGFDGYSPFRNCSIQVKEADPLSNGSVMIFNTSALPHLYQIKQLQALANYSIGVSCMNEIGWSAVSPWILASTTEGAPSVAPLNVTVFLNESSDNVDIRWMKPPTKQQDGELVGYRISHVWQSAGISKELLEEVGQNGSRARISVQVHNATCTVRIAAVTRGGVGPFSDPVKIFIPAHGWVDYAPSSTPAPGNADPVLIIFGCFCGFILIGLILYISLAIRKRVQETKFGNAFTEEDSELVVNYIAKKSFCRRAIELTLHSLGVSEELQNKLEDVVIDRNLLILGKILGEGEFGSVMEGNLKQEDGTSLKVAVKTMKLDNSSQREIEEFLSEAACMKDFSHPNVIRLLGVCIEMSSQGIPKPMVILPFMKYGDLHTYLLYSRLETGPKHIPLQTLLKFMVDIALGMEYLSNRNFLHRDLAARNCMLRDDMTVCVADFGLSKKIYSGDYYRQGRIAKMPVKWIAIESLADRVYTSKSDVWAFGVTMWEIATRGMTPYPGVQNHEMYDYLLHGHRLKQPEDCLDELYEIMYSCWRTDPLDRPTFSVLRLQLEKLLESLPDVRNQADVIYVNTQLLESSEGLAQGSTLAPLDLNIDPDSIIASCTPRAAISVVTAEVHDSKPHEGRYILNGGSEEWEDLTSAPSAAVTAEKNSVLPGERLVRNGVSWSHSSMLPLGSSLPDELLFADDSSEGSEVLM

Cn1cncc1[C@@](O)(COc1ccc(C#N)cc1-c1ccc(OC(F)(F)F)cc1)c1ccc(C#N)cc1 has a remaining binding of 69% (cell-free assay; competition with immobilised ligand; 1 µM).
With O=c1[nH]c2ccccc2n1C1CCN(Cc2ccc(-c3[nH]c4cc5ncnc5cc4nc3-c3ccccc3)cc2)CC1 the remaining signal was 96.2% (cell-free assay; 0.5 µM).
For COc1ncccc1-c1cnn2ccc(N3CCN(C(=O)OC(C)C)CC3)nc12, the remaining binding was 100% (binding; competition with immobilised ligand; 1 µM).
Cc1nn(C)cc1-c1nc2c(N3CCN(Cc4ccc(Cl)cc4)CC3)c(Cl)cnc2[nH]1 has a remaining binding of 100% (binding; competition with immobilised ligand; 1 µM).
Cn1cc(-c2cccc(N3CCc4c(sc5c4CC(C)(C)C5)C3=O)c2CO)cc(Nc2ccncn2)c1=O gave an inhibition of 1% (enzyme activity; inhibitor; 1 µM).
The remaining binding of Nc1ncc(-c2nc(N3CCOCC3)nc(N3CCOCC3)n2)c(C(F)F)n1 is reported as 87% (binding; competition with immobilised ligand; 10 µM).
The inhibition of Cn1cc(-c2cc(F)cc(N3CCn4c(cc5c4CCCC5)C3=O)c2CO)cc(Nc2ccc(N3CCN(C4COC4)CC3)cn2)c1=O is reported as 11% (enzyme activity; inhibitor; 0.1 µM).
CC(C)(C)c1cc(C=C(C#N)C#N)cc(Br)c1O gave a remaining activity of 97.3% (enzyme activity; inhibitor; 0.5 µM).
For COc1cc(Nc2ncc(F)c(Nc3ccc4c(n3)NC(=O)C(C)(C)O4)n2)cc(OC)c1OC, the inhibition was 100% (binding; competition with immobilised ligand; 10 µM).
N#CC1(c2ccccn2)CCN(Cc2cc(C(=O)O)c(=O)n3ccccc23)CC1 gave a remaining binding of 100% (cell-free assay; competition with immobilised ligand; 1 µM).
The inhibition of C#Cc1n[nH]c2c(-c3cn(C(C)c4ccccn4)c(=O)[nH]c3=O)cc(F)cc12 (centres unmarked) is reported as 99.6% (enzyme activity; inhibitor; 1 µM).
